Assay outcomes as filed in PubChem BioAssay.
hiPSC survival: increases survival of single human iPS cells. hiPSC single-cell survival, ATPlite luminescence; 100% = ROCK inhibitor wells, 0% = DMSO. survival enhancement, % at 20 µM. hit rate 0.044% among 360,000; in the data active = survival enhancement above about 18%;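 also: cells exposed to compounds for 16 hours before the ATP read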
UCH37 inh: blocks the human deubiquitinase UCH37; purified proteasome/UCH37, Ub-AMC cleavage fluorescence; Q9Y5K5; hit rate 0.33% among 330,000; AID 588478; inhibition, % (concentration not given with the values);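 active = mean inhibition over replicate wells above about 20%, limit read from the data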
Target sequence (Q9Y5K5 whole entry, looked up): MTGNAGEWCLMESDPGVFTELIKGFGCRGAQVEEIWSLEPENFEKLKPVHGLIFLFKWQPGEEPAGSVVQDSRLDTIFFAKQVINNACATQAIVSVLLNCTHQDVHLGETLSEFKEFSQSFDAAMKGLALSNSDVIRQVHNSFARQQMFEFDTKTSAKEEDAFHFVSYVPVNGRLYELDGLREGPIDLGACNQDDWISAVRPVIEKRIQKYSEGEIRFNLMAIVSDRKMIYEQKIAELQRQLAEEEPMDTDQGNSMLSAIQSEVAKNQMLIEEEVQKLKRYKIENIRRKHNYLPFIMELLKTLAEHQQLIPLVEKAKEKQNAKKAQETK
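Assay system: Proteasome-bound UCH37. Buffer or medium: pH 7.4 Tris-HCl (50 mM) with ovalbumin, ATP-MgCl2, DTT. Incubation: 30 min preincubation with enzyme, 25 min cleavage at room temperature. Measured by: fluorescence, ex 355 nm, em 460 nm. Read-out basis: percent inhibition. Control set: wells without proteasome as full block, compound-free enzyme plus substrate as uninhibited.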
CRFBP-R2 block: blocks CRF-induced signaling of the CRF-BP/CRF-R2 complex; inhibition, % at 11.8 µM; hit rate 0.59% among 350,000; HEK293 CRF-R2/CRF-BP, CRF-induced calcium fluorescence; AID 588475;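 active = inhibition of the ligand-induced calcium signal above about 50% at the single tested concentration, limit read from the data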
CRFR2-BP ag: agonists of human CRF-binding protein/CRF-R2 receptor complex. HEK293 CRF-R2/CRF-BP, calcium dye fluorescence (FLIPR); percent of saturating CRF peptide response. AID 588473. hit rate 0.46% among 350,000. activation, % at 13.2 µM;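 active = activation of at least 50%, plus an integration ratio under a set limit after plate pattern correction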
H9c2 protect: modulators protecting cardiomyocytes from myocardial damage | AID 588492 | protection from H2O2 cell death, % at 20 µM | hit rate 0.63% among 360,000 | H9c2 cardiomyocytes, H2O2 injury protection, ATPLite, 2 h;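 active = compounds giving at least 50% protection of heart cells from peroxide-induced death in the single-dose screen, raw or plate-pattern-corrected value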
MIN6 prolif: MIN6 beta-cell proliferation induction. proliferation, % at 10 µM. AID 2380. MIN6 cells proliferation, ATPlite luminescence, 48 h; cells starved in 0.2% serum; 100% = growth in 10% serum. hit rate 0.29% among 330,000;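 active = compounds whose signal lies at least 3.5 SD above the mean of all wells on their plate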
Hits are given with their value; n = inactive; x = not tested or not shown. Most compounds without a hit are left out; they make up all but 2.1% or so of the library.

SMILES	hiPSC survival	UCH37 inh	CRFBP-R2 block	CRFR2-BP ag	H9c2 protect	MIN6 prolif
Cc1cc(O)c2c(c1O)C(=O)[C@]13C(=C2O)C(=O)[C@@H]2[C@@H](O)[C@H]1[C@@H]1[C@H](O)[C@H]3C(=O)C3=C(O)c4c(O)cc(C)c(O)c4C(=O)[C@]312	n	21	n	n	n	n
CN(C)CCNc1ccc2ncn3c4ccc(O)cc4c(=O)c1c23	n	x	n	75	n	x
CCN(C(=O)CN1C(=O)COc2ccc(S(=O)(=O)N3CCCCCC3)cc21)c1cccc(C)c1	n	n	n	56	n	n
O=C(Nc1cccc(N=Cc2cc(Cl)cc(Br)c2O)c1)c1ccco1	n	n	n	n	50	n
Cc1ccc(C=NNc2ncc(Cl)cc2Cl)s1	x	n	x	x	x	x
O=[N+]([O-])c1cccc(C=NN2CCN(Cc3ccc(Cl)cc3)CC2)c1	x	n	x	x	x	x
COc1ccc(C)cc1NC(=O)N1CCCc2ccccc21	n	n	53	n	n	n
Cc1ccc(-c2c(C(=O)NN=Cc3c[nH]c4ccccc34)nnn2-c2nonc2N)cc1	x	n	x	x	x	x
C=C1CCC(C)C(C)(CCC2=CCOC2=O)CC=CC=C1C(=O)O (stereo unspecified)	x	n	x	x	x	x
CCOC(=O)c1ccc(N=c2sc(C(=O)OC)cc(=O)n2Cc2ccco2)cc1	n	n	n	n	n	n
COc1ccc(CC(C)=NNC(=O)c2ccncc2)cc1	x	n	x	x	x	x
CN1CC=C2C(C#N)=C(N)C(C#N)(C#N)C(CCc3ccccc3)C2C1 (stereo unspecified)	n	n	n	59	n	n
N#C/C(=C\c1cccn1-c1ccccc1)C(=O)NC1CCCCC1	n	n	127	n	n	n
CC(=NNC(=O)CN1CCOCC1)C(C)(C)C	x	n	x	x	x	x
COC(=O)C1=NN(c2ccc(C)cc2)C2(S1)SC(C(C)=O)=C(C)N2c1ccccc1 (stereo unspecified)	n	n	n	n	n	n
Cc1cc(C)nc(N=C(NC(=O)Nc2ccc(Cl)c(Cl)c2)Nc2ccccc2)n1	x	n	x	x	x	x
COc1ccccc1CNC(=O)CC(C)=NNC(=O)Cc1ccccc1	x	n	x	x	x	x
COc1cccc(/C=N/NC(=O)CNC(=O)/C=C\c2ccccc2)c1O	n	x	n	n	52.1	n
CCC(C)C(=O)Nc1nnc(SCC(=O)NC(C)(C)C)s1 (stereo unspecified)	n	n	67	n	n	n
O=S(=O)(Nc1ccc2c(c1)CCC2)c1cccs1	n	n	52	n	n	n
CN(CC(=O)Nc1ccc(Cl)cc1)C(=O)C1=COCCO1	n	n	n	n	n	n
CN(C)C=Nc1nc(Sc2ccc(C(F)(F)F)cc2[N+](=O)[O-])n[nH]1	x	n	x	x	x	x
N#Cc1c(-c2ccccc2)cc(-c2ccccc2)nc1SCC(=O)NCC(=O)O	n	n	n	72	n	n
Oc1[nH]c2ccccc2c1N=Nc1ccccc1	n	n	n	n	n	n
N#Cc1cnn2cc(-c3ncc(C(F)(F)F)cc3Cl)cnc12	n	n	n	n	59.1	n
SMILES	hiPSC survival	UCH37 inh	CRFBP-R2 block	CRFR2-BP ag	H9c2 protect	MIN6 prolif
COc1ccc(-c2cc(C(F)F)n3ncc(C(=O)Nc4ccc(C(=O)N5CCOCC5)cc4)c3n2)cc1	n	n	n	n	71	n
CCOc1cccc(-c2c(C(=O)NN=Cc3ccc(C)s3)nnn2-c2nonc2N)c1	x	n	x	x	x	x
CCc1ccc[n+](-c2[nH]c(=O)sc2C=NNC([S-])=Nc2ccccc2)c1	x	22	x	x	x	x
Cc1sc2nc(SCC(=O)N3CCOCC3)[nH]c(=O)c2c1C	n	n	n	n	61	n
CC(C)[C@H](NC(=O)NC1CCCC1)C(=O)O	n	n	n	n	n	n
COc1cc(OC)cc(C(=O)NC2CC3CCC(C2)N3Cc2ccco2)c1 (stereo unspecified)	n	n	58	n	n	x
COc1ccc(/C=C/c2c([N+](=O)[O-])c(=O)n(C)c(=O)n2C)cc1O	n	n	52	n	n	n
Cc1ccc(NC(=O)CSC2=C(C#N)C(c3ccco3)C3=C(CC(C)(C)CC3=O)N2)cc1 (stereo unspecified)	n	n	n	n	n	n
